A word on the pKa: it is the pH at which an ionisable group is half protonated. One may read the Kp as the ratio of the level in a tissue or fluid to that in plasma or blood.

A value given as a limit tells only on which side of the number the result lay.

Series [1] concerns Serum. Nature of the series: (§1) Fraction unbound in jugular and femoral vein-cannulated lactating Sprague-Dawley rat serum at 0.4 mg/ml, iv administered as infusion after 8 hrs by equilibrium dialysis method. The conditions noted are these: in vivo, 8 h. It is filed as ADME, organism-based. In outline: (§2)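 Equilibrium dialysis of rat serum and milk against 0.133 M phosphate buffer (serum pH 7.45, milk pH 6.8), 8 h at 37°C, in 0.5 ml cells. Serum levels used were those seen in the infusion study. Both sides measured by LC-MS. n=4.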
(Equilibrium dialysis compares concentrations on both sides of a semipermeable membrane.)

A short description of series [2]: Fraction unbound in jugular and femoral vein-cannulated lactating Sprague-Dawley rat whole milk at 0.4 mg/ml, iv administered as infusion after 8 hrs by equilibrium dialysis method. It counts as ADME, organism-based. Put shortly:
as §2

Series [3] deals with Serum. Nature of the series: (§3) Drug uptake in jugular and femoral vein-cannulated lactating Sprague-Dawley rat serum at 0.4 mg/ml, iv administered as infusion after 2 hrs by LC-MS analysis. It is filed as ADME, organism-based. The following applies: in vivo, 2 h. In outline:
(§4)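 Lactating Sprague-Dawley rats on days 10–12 postpartum, cannulated. i.v. bolus of GF120918 (10 mg/kg in DMSO) or DMSO alone, then 10 min later an 8 h i.v. infusion of racemic drug in saline (0.4 mg/ml/h). Serum sampled at 2, 4, 6, 8 h. Milk collected by manual expression under light ketamine anesthesia at 8 h. Isomers quantified by LC-MS with zonisamide internal standard. n=5.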

The test system of another series is Rattus norvegicus. The series can be described thus: (§5) Clearance in jugular and femoral vein-cannulated lactating Sprague-Dawley rat at 0.4 mg/ml, iv administered as infusion. It counts as ADME, organism-based. The conditions noted are these: in vivo. Put shortly: (§6)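 Lactating Sprague-Dawley rats on days 10–12 postpartum, jugular and femoral cannulated under ketamine/xylazine. Crossover design: i.v. bolus of GF120918 (10 mg/kg in DMSO) or DMSO 10 min before an 8 h i.v. infusion of racemic drug in saline (0.4 mg/ml/h). Enantiomers measured by chiral LC-MS. Clearance = infusion rate / mean serum level over 2–8 h. M/S = 8 h milk level / serum level. n=5.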

The nature of series [4]: Drug uptake in jugular and femoral vein-cannulated lactating Sprague-Dawley rat milk at 0.4 mg/ml, iv administered as infusion after 8 hrs by LC-MS analysis. It is filed as ADME, organism-based. The conditions noted are these: in vivo. In outline: as §4
A short description of series [5]: Drug uptake in jugular and femoral vein-cannulated lactating Sprague-Dawley rat milk at 0.4 mg/ml, iv administered as infusion after 8 hrs by LC-MS analysis in presence of GF120918. It counts as ADME, organism-based. The following applies: in vivo. In outline: as §4
In another series the test system is MDCK. Nature of the series: Asymmetrical efflux ratio of permeability in MDCK cells at 25 uM after 1 hr. It is filed as ADME, cell-based, Canis lupus familiaris. The conditions noted are these: dog. In outline:
(§7)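 Rat Abcg2-transfected and empty-vector MDCKII cells seeded at 1.0×10^6 cells/well on 3.0 μm Transwell filters, grown 4 days to TEER >200 Ω·cm². Racemic pantoprazole donor at 25 μM, 37°C, 5% CO2. Receiver sampled at 1, 2, 3, 4 h; [³H]mannitol checked monolayer integrity. Efflux ratio taken at 1 h from initial rates; n=3.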

For series [6], the target named is T1, Broad substrate specificity ATP-binding cassette transporter ABCG2 (Rattus norvegicus, UniProt Q80W57).
T1 sequence (Q80W57 whole entry): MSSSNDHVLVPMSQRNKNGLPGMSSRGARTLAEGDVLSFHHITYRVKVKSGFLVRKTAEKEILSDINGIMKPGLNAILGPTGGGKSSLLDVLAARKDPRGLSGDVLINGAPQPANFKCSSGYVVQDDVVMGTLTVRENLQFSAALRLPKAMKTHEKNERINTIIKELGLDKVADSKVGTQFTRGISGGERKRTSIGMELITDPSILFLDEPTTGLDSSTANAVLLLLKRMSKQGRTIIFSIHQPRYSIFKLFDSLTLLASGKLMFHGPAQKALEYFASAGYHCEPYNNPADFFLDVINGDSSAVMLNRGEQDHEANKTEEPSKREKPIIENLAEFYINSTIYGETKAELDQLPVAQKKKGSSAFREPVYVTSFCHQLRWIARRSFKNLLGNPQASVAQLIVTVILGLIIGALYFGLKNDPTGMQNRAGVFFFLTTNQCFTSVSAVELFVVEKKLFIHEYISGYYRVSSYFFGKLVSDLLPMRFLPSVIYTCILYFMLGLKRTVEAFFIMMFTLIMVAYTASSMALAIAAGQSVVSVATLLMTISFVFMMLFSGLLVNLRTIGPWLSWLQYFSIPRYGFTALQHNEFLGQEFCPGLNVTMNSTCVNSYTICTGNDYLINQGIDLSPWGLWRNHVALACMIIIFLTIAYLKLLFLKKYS
Nature of the series: Activity at rat ABCG2 expressed in MDCK cells assessed as asymmetrical efflux ratio of permeability at 25 uM after 1 hr. It counts as ADME, cell-based. In outline: as §7

A short description of series [7]: as §1. It is filed as ADME, organism-based. The following applies: female, Sprague-Dawley, serum, 0.4 mg/ml. In outline: as §2
The nature of series [8]: Dissociation constant, pKa of the compound. It is filed as physicochemical.
Series [9] can be described thus: as §3. It counts as ADME, organism-based. The following applies: female, Sprague-Dawley, serum, 0.4 mg/ml, read-out: Drug uptake. Put shortly: as §4
The test system of series [10] is Serum. Nature of the series: Drug uptake in jugular and femoral vein-cannulated lactating Sprague-Dawley rat serum at 0.4 mg/ml, iv administered as infusion after 2 hrs by LC-MS analysis in presence of GF120918. The conditions noted are these: in vivo. It counts as ADME, organism-based. In outline:
as §4

A short description of series [11]: as §5. The following applies: female, Sprague-Dawley, in vivo, 0.4 mg/ml. It is filed as ADME, organism-based. In outline:
as §6

A short description of series [12]: Ratio of drug level in milk to serum in jugular and femoral vein-cannulated lactating Sprague-Dawley rat at 0.4 mg/ml, iv administered as infusion in presence of GF120918. The conditions noted are these: female, with GF120918. It is filed as ADME, organism-based.
Series [13] in a line: Protein binding in human serum. It is filed as ADME, cell-free. The following applies: read-out: PB.

On to `COc1ccnc(C[S+]([O-])c2nc3cc(OC(F)F)ccc3[n-]2)c1OC.O.[Na+]` (stereo in doubt; (+)) [PANTOPRAZOLE SODIUM], for which the Fu was 2.33% with Serum [1] and 26% in [2] (in vivo, 8 h). Further, the Drug uptake with Serum [3] was found to be 1.2 µg/mL; in series [4] it was 0.64 µg/mL; in series [5], 0.53 µg/mL. The same molecule showed a CL in the series on Rattus norvegicus of 9.5 mL/min/kg. The Ratio in the series with MDCK stood at 0.9; in series [6], 5.15.
On to `COc1ccnc(C[S+]([O-])c2nc3cc(OC(F)F)ccc3[n-]2)c1OC.O.[Na+]` (stereo in doubt; (-)) [PANTOPRAZOLE SODIUM], for which the fraction unbound at 8 h in series [7] worked out at 0.0238; in [2] (female, Sprague-Dawley, whole milk, 0.4 mg/ml), 0.271. The molecule also displayed a pKa in series [8] of 3.9. Besides, in series [9], the concentration at 2 h was determined as 1630 ng/mL. The values for the Drug uptake (in the series on Serum [10]; in [4]; in [5]) were 37%, 2.26 µg/mL and 1.1 µg/mL, respectively. For the same molecule, in series [11], the clearance is 7.33 mL/min/kg. In series [6], the Ratio is recorded as 1.51. The Kp in [12] was 0.5.
With `COc1ccnc(C[S+]([O-])c2nc3ccc(OC(F)F)cc3[nH]2)c1OC` (centres undefined) [PANTOPRAZOLE SODIUM], the fraction unbound in [13] was below 0.02.

Source of the values: ChEMBL document CHEMBL3526150, “Stereoselective interaction of pantoprazole with ABCG2. I. Drug accumulation in rat milk” (Drug Metab Dispos, 2012).
